Calls of active or inactive are those of the source. No cut-off for these calls is given here.
Key:
Assay type in all cases: functional, cell-based
[1] = biological target: T1, Adenosine receptor A1 (Homo sapiens) (UniProt P30542); assay: Agonist activity at human A1 receptor expressed in CHO cells assessed as enhancement of R-PIA mediated ERK1/2 phosphorylation at 3 uM after 5 mins by Alpha-Screen assay
T1 sequence (whole entry): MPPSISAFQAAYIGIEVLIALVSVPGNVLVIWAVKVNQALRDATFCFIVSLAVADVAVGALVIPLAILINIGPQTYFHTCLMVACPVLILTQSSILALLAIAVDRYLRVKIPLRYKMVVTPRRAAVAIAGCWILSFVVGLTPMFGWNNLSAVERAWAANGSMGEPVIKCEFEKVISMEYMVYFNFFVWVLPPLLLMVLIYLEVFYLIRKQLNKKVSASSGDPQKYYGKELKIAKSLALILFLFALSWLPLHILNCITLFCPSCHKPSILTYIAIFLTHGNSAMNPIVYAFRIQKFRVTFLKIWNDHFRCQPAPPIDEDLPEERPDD
Procedure, shortened: (§1)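 Flp-In CHO cells stably expressing human A1R, 30000/well, serum-starved overnight, then 1 U/mL ADA for 30 min. Test compound (3 or 10 μM) added 5 min before an EC50 concentration of R-PIA (determined same day), then a further 5 min at 37 °C. pERK1/2 read by SureFire AlphaScreen. Mean of two to three experiments in triplicate.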

[2] = biological target: T1, Adenosine receptor A1 (Homo sapiens); assay: Agonist activity at human A1 receptor expressed in CHO cells assessed as enhancement of R-PIA mediated ERK1/2 phosphorylation at 10 uM after 5 mins by Alpha-Screen assay; procedure, shortened: as §1
[3] = biological target: T1, Adenosine receptor A1 (Homo sapiens); assay: Agonist activity at human A1 receptor expressed in CHO cells assessed as stimulation of ERK1/2 phosphorylation at 3 to 10 uM after 5 mins by Alpha-Screen assay
Procedure, shortened: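 Flp-In CHO cells stably expressing human A1R, serum-starved overnight and pretreated with 1 U/mL ADA for 30 min. Compound (3 and 10 μM) applied alone, 5 min at 37 °C. Intrinsic agonism measured as ERK1/2 phosphorylation by SureFire AlphaScreen, with 3% FBS as positive control. Two to three experiments in triplicate.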

[4] = biological target: T1, Adenosine receptor A1 (Homo sapiens); assay: Positive allosteric modulation at human A1 receptor expressed in CHO cells assessed as enhancement of R-PIA-mediated inhibition of forskolin-stimulated cAMP accumulation after 30 mins by Alpha-Screen assay
Procedure, shortened: (§2)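 Serum-starved CHO-FlpIn hA1R cells were preincubated 30 min in phenol red-free DMEM with 0.1% BSA, 1 U/mL ADA and 500 μM IBMX. They were then treated with 10 μM forskolin plus R-PIA and/or modulator for 30 min at 37 °C, and cAMP was read by AlphaScreen. Data were normalized to 10 μM forskolin and fitted to an operational model of allosterism. Three experiments in duplicate.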

[5] = biological target: T1, Adenosine receptor A1 (Homo sapiens); assay: Positive allosteric modulation at human A1 receptor expressed in CHO cells assessed as inhibition of forskolin-stimulated cAMP accumulation after 30 mins by Alpha-Screen assay; procedure, shortened: as §2

| Structure (SMILES) | Activity [1] [%] | Activity [2] [%] | Activity [3] | Activity [4] | Activity [5] |
| --- | --- | --- | --- | --- | --- |
| Cc1ccc(C(=O)c2c(-c3cc(C(F)(F)F)cc(C(F)(F)F)c3)csc2N)cc1 | 86 | 87 |  |  |  |
| Cc1sc(N)c(C(=O)c2ccc(Cl)cc2)c1-c1cc(C(F)(F)F)cc(C(F)(F)F)c1 | 84 | 88 |  |  |  |
| Cc1sc(N)c(C(=O)c2ccc(Cl)c(Cl)c2)c1-c1cccc(C(F)(F)F)c1 | 73 | 75 |  |  |  |
| Cc1sc(N)c(C(=O)c2cccc(C(F)(F)F)c2)c1-c1cc(C(F)(F)F)cc(C(F)(F)F)c1 | 84 | 84 |  |  |  |
| Nc1scc(-c2cc(C(F)(F)F)cc(C(F)(F)F)c2)c1C(=O)c1cccc(C(F)(F)F)c1 | 90 | 84 |  |  |  |
| Cc1sc(N)c(C(=O)c2ccccc2)c1-c1cc(C(F)(F)F)cc(C(F)(F)F)c1 | 83 | 95 |  |  |  |
| Cc1ccc(C(=O)c2c(N)sc(C)c2-c2cccc(C(F)(F)F)c2)cc1 | 86 | 90 |  |  |  |
| Cc1sc(N)c(C(=O)c2cccc(C(F)(F)F)c2)c1-c1cccc(C(F)(F)F)c1 | 90 | 86 |  |  |  |
| Cc1ccc(C(=O)c2c(N)sc(C)c2-c2cc(C(F)(F)F)cc(C(F)(F)F)c2)cc1 | 92 | 80 |  |  |  |
| Cc1sc(N)c(C(=O)c2ccc(Cl)c(Cl)c2)c1-c1cc(C(F)(F)F)cc(C(F)(F)F)c1 | 78 | 84 |  |  |  |
| Nc1scc(-c2cc(C(F)(F)F)cc(C(F)(F)F)c2)c1C(=O)c1ccc(Cl)c(Cl)c1 | 90 | 90 |  |  |  |
| Nc1scc(-c2cccc(C(F)(F)F)c2)c1C(=O)c1ccc(Cl)c(Cl)c1 | 88 | 88 |  |  |  |
| Cc1sc(N)c(C(=O)c2ccc(Cl)cc2)c1-c1cccc(C(F)(F)F)c1 | 94 | 94 | Active | Active |  |
| Cc1sc(N)c(C(=O)c2ccccc2)c1-c1cccc(C(F)(F)F)c1 | 77 | 73 | Active | Active | Active |
| Nc1scc(-c2cccc(C(F)(F)F)c2)c1C(=O)c1cccc(C(F)(F)F)c1 | 93 | 94 |  |  |  |
| Cc1ccc(C(=O)c2c(-c3cccc(C(F)(F)F)c3)csc2N)cc1 | 85 | 83 |  |  |  |
